# Rows were chosen to be rich in hits. Some 0.95% of all compounds tested hit in one or more screens of this group.
# HNF4A DNA FP: change in binding of human HNF4 alpha to DNA | P41235 | HNF4a-FITC DNA binding, fluorescence polarization, 1 h | activity change, % at 10 µM | 360,000 tested, 0.3% active | AID 1224865; in the data active = activity change above about 30%, passing the limit was not always enough
# CSN inh: blocks human CSN-mediated cullin deneddylation. Q92905. Purified CSN, SCF-Nedd8-OG deneddylation, fluorescence polarization. inhibition, % at 12.5 µM. 360,000 tested, 0.38% active. AID 651999;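 active = pattern-corrected inhibition above about 35%, with an unprinted fluorescence ratio check between 0.5 and 1.5, limit read from the data, passing the limit was not always enough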;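 note: 0% = enzyme with substrate and 100% = substrate without enzyme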
#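 Assay system: purified human Csn5 enzyme expressed in HEK293T cells; measure: % inhibition; also added: SCFSkp2-Nedd8OG substrate at 10 nM final; technique: fluorescence polarization; times: reaction 90 min, room temperature; medium: Tris buffer pH 7.5, NaCl, DTT, Tween-20, trehalose, ovalbumin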
# ARFGAP1 inhibitor: inhibitors of rat ARFGAP1. Q62848. Arfgap1-stimulated ARF1 GTP hydrolysis, GDP FP detection. inhibition, % at 16.5 µM. 360,000 tested, 0.26% active;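 active = inhibition above a per-plate limit, mean inhibition of low control wells plus 3 SD, cut at about 25% in these data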;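 note: 0% = DMSO wells with enzyme and 100% = wells lacking Arfgap1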
#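 Material – truncated rat Arfgap1 GAP domain · Buffer or medium – HEPES-based buffer, pH 7.5 · Reagent – human ARF1(Δ1-17)-GTP substrate · Dosing – 16.5 µM single point, 1.26% DMSO · Schedule – GTP hydrolysis reaction 2 h at 25 °C · Technique – GDP detection by fluorescence polarization · Benchmarks – No-Arfgap1 wells (100%) versus DMSO full-reaction wells (0%) · Repeats – single replicate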
# ASAP1 GAP inh: blocks human ASAP1-stimulated Arf1 GTP hydrolysis. Q9ULH1. GDP FP detection. inhibition, % at 16.5 µM. 360,000 tested, 0.19% active. AID 624377; in the data active = inhibition above about 25%;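 note: 0% = vehicle with enzyme and substrate and 100% = no enzyme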
# Target sequence (Q9ULH1 325-724 limits assumed): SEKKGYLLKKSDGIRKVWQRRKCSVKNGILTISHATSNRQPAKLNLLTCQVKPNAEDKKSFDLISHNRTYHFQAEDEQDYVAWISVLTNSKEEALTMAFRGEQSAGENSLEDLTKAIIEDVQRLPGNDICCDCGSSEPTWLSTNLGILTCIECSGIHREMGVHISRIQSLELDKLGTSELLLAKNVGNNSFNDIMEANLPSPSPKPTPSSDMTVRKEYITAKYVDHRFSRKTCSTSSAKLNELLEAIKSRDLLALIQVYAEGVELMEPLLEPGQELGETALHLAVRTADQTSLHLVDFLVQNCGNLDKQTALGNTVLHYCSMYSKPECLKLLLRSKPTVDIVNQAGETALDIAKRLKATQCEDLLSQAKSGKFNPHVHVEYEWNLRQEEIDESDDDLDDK
# ARFGAP1 inh conf: rat ARFGAP1 inhibition, confirmed; AID 651608; 890 tested, 30% active; shares compounds with ARFGAP1 inhibitor; ARFGAP1-stimulated ARF1 GTP hydrolysis, GDP tracer FP; inhibition, % at 16.5 µM;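 active = average inhibition over triplicates above the hit cutoff set in the earlier primary screen, cut at about 25% in these data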;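 note: 0% = Arfgap1 plus ARF1-GTP with DMSO and 100% = wells lacking Arfgap1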
# Numbers without * were called inactive; . = not tested or not shown.
SMILES,HNF4A DNA FP,CSN inh,ARFGAP1 inhibitor,ASAP1 GAP inh,ARFGAP1 inh conf
CCCN(CCC)S(=O)(=O)c1cccc(C(=O)Nc2ccc3c(c2)OCO3)c1,-3,-7,47*,17,2
N#CCCn1nc2c(c1N)CCC2,2,0,1,-1,.
COc1ccc(NC2=C(NCCO)C(=O)c3ccccc3C2=O)cc1,-1,-5,28*,-2,-3
Nc1cccc(C(=O)Nc2ccc3nc(-c4cccnc4)[nH]c3c2)c1,-5,9,29*,8,8
O=C(NC1(O)C(=O)c2ccccc2C1=O)c1c(Cl)cccc1Cl,10,9,26*,21,10
Cc1ccc(-c2csc(C3=C(O)CN(NC(=O)c4ccc([N+](=O)[O-])cc4)C3=N)n2)cc1,-1,8,28*,14,31*
COC(=O)c1cc2c(c3c4cc(C)ccc4n(S(=O)(=O)c4ccc(OC)cc4)c13)C(=O)N(Cc1ccccc1)C2,.,.,1,-10,.
COc1ccc2c(c1)C(c1ccc(C)o1)=NNC(c1cccnc1)=N2,2,-2,25*,-6,1
O=C(CSc1nnc2scc(-c3ccccc3)n12)Nc1nsc(-c2ccccc2)n1,10,32,.,.,.
C[C@H](O)[C@@H]1C(=O)N2CCc3c([nH]c4c(-c5ccccc5)cccc34)[C@@H]2C[C@@H]1N(C)C(=O)NC1CCCCC1,.,.,6,10,.
CN(Cc1ccccc1F)C(=O)c1ccc(NC(=O)CC2SC(N3CCCCC3)=NC2=O)cc1 (stereo not drawn),0,-1,-4,3,.
O=C(c1ccc(NS(=O)(=O)c2ccc(F)cc2)cc1)N1CCC1,6,-2,-3,-1,.
C[C@@H]1CCCCO[C@H](CN(C)S(=O)(=O)c2cccs2)[C@H](C)CN([C@@H](C)CO)C(=O)c2cc(NC(=O)NC3CCCCC3)ccc2O1,2,4,25*,-3,4
Cc1cc2[nH]c(=O)c(=O)[nH]c2cc1S(=O)(=O)N1CCC(C)CC1,1,-2,32*,-4,8
COc1cc(N2N=C(c3ccccc3)CC2c2ccccc2)c(C=O)cc1C=O (stereo not drawn),-4,-2,-3,9,.
CCOC(=O)c1ccc(Nc2cc(C)nc(-c3ccccc3)n2)cc1,-2,-1,27*,19,15
COc1ccc(-c2cnc(C(O)c3ccc(OC)c(F)c3)[nH]2)cc1 (stereo not drawn),-1,1,7,2,.
O=C(Cc1cn(Cc2ccccc2)c2ccccc12)Nc1ccc(Nc2cccnc2)cc1,.,.,12,13,.
Cc1cc(NC(=O)Cc2cn(Cc3ccccc3)c3ccccc23)ccc1Oc1cccnc1,.,.,19,8,.
O=C(O)c1cocc1C(=O)O,0,-5,-1,6,.
S=C(NCc1ccc(Cl)cc1)NCc1ccccn1,3,1,4,8,.
O=C(NN=Cc1c(O)ccc2ccccc12)c1ccncc1,143,106,15,5,.
CC(C)(C)OC(=O)N1CCC(C(=O)Nc2cccc(C(=O)N3CCOCC3)c2)CC1,2,4,-11,7,.
CNC(=O)c1c(NC(=O)c2ccc(S(=O)(=O)N3CC(C)OC(C)C3)cc2)sc2c1CCN(C(C)C)C2 (stereo not drawn),6,8,26*,1,3
Nc1ccn([C@@H]2O[C@H](C(=O)N[C@H](Cc3ccccc3)C(=O)N3CCN(C(=O)N4CCCCC4)CC3)[C@@H](O)[C@H]2O)c(=O)n1,.,.,5,-5,.
SMILES,HNF4A DNA FP,CSN inh,ARFGAP1 inhibitor,ASAP1 GAP inh,ARFGAP1 inh conf
NC(=O)C(=O)N/N=C/c1c(F)c(F)c(F)c(F)c1F,1,-4,-4,2,.
Cc1c(C2Nc3ccccc3C2C)[nH]c2ccccc12 (stereo not drawn),.,.,15,4,.
CN1N=C(C(C)(C)C)CSC1=Nc1ccccc1,1,0,-8,6,.
CC(/C=C\c1ccccc1)=C/C(=O)O,1,-3,10,10,.
Cc1ccccc1NC(=O)Cc1nc(COC(=O)c2cc([N+](=O)[O-])ccc2N)cs1,-1,0,29*,0,23
COc1ccc(-n2c(=S)[nH]c3cc(C(=O)Nc4ccc(F)cc4)ccc3c2=O)c(OC)c1,3,1,25*,16,13
O=C(N/N=C/C(Cl)=C/c1ccccc1)c1ccc2c(c1)OCO2,-1,2,29*,23,36*
C#CCOCCOCCOCCNc1nc(N2CCOCC2)nc(N2CCN(C(=O)[C@H](Cc3cc4ccccc4[nH]3)n3cc([C@@H](N)C(C)CC)nn3)CC2)n1 (stereo partly drawn),1,-1,-2,2,.
O=C(Nc1ccc2oc(=O)ccc2c1)c1ccc(-c2cccc([N+](=O)[O-])c2)o1,13,44,71*,63*,107*
